# Measured values: ChEMBL document CHEMBL3232843, “Novel pyrrolidine diketopiperazines selectively inhibit melanoma cells via induction of late-onset apoptosis” (J Med Chem, 2014)
# Activity calls are given as the source filed them. The calls are words filed in the database; no cut-off is given here.
# Legend:
# A549 = assay: Cytotoxicity against human A549 cells at 100 uM after 72 hrs by CellTiter-Glo luminescence assay; assay type: functional; conditions: A549, 72 h
# Procedure, shortened: (§1)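 1250 cells per well in serum-free medium (F12 for CHO-K1 and A549, DMEM for M14). Compounds given as 10-point 1:3 serial dilutions from a 300 µM stock, plus a gefitinib control. Incubated 72 h at 37 °C, 5% CO2. CellTiter-Glo added for 15 min at room temperature, then luminescence read. Viability normalized to media-only wells (0%) and 1% DMSO wells (100%). Run in triplicate.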
# [1] = Cytotoxicity against CHOK1 cells at 100 uM after 72 hrs by CellTiter-Glo luminescence assay; assay type: cell-based, Cricetulus griseus; conditions: chinese hamster, CHO-K1 cells; read-out: INH; procedure, shortened: as §1
# M14 [2] = assay: Cytotoxicity against human M14 cells at 100 uM after 72 hrs by CellTiter-Glo luminescence assay; assay type: functional; conditions: M14, 72 h; procedure, shortened: as §1
# M14 [3] = assay: Induction of apoptosis human M14 cells assessed as caspase activity after 4 to 24 hrs using DEVD peptide as substrate by ApoTox-Glo triplex assay; assay type: functional, cell-based
# Procedure, shortened: (§2)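 M14 cells, 1250 per well, in serum-free DMEM, settled 4 h, then given 1:3 serial dilutions. Ionomycin, terfenadine and panobinostat were the controls. Incubated 4, 24, 48 or 72 h at 37 °C. A reagent containing 400 µM GF-AFC (live-cell protease, ex 400/em 505 nm) and 400 µM bis-AAF-R110 (dead-cell protease, ex 485/em 520 nm) was applied for 30 min at 37 °C. Caspase-Glo 3/7 (DEVD) luminescence was then read after 30 min at room temperature.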
# M14 [4] = assay: Cytotoxicity against human M14 cells assessed as cell viability after 4 hrs using GF-AFC as substrate by ApoTox-Glo triplex assay; assay type: functional, cell-based
# Procedure, shortened: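 M14 #5 cells, 1250 per well in serum-free DMEM, pre-incubated 4 h at 37 °C, 5% CO2. Compounds added as 1:3 serial dilutions; incubated 4, 24, 48 and 72 h. Per time point, a reagent containing 400 µM GF-AFC (live-cell protease) and 400 µM bis-AAF-R110 (dead-cell protease) was added for 30 min at 37 °C, then fluorescence was read. Caspase-Glo 3/7 was added next, 30 min at room temperature, then luminescence.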
# M14 [5] = assay: Cytotoxicity against human M14 cells assessed as cell viability after 4 hrs using bis-AAF-R110 as substrate by ApoTox-Glo triplex assay; assay type: functional, cell-based; procedure, shortened: as §2
# M14 [6] = assay: Cytotoxicity against human M14 cells assessed as cell viability at 100 uM after 24 hrs by CellTiter-Glo luminescence assay; assay type: functional, cell-based
# Procedure, shortened: (§3)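 M14 cells, 1250 per well, in serum-free DMEM. Compounds given in 10-point 1:3 dilution series starting at 100 µM; controls were gefitinib, doxorubicin and ionomycin. Incubated at 37 °C, 5% CO2. CellTiter-Glo luminescence read at 4, 24, 48 and 72 h. Viability normalized to media-only wells and 1% DMSO-treated wells.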
# M14 [7] = assay: Cytotoxicity against human M14 cells assessed as cell viability at 100 uM after 48 hrs by CellTiter-Glo luminescence assay; assay type: functional, cell-based; procedure, shortened: as §3
# B16-F10 = assay: (§4) Cytotoxicity against mouse B16F10 cells expressing p53 mutant after 48 hrs by hexosaminidase assay; assay type: functional, cell-based
# Procedure, shortened: (§5)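 SK-MEL-28 or B16/F10 cells plated in 96-well plates, grown overnight, then treated with 0–50 µM compound for 48 h. Cells washed with PBS, given hexosaminidase substrate for 30 min at 37 °C, then developer. Absorbance read at 405 nm. Percent viability = treated/control absorbance × 100.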
# [8] = as §4; assay type: functional, cell-based; conditions: B16-F10, 48 h; procedure, shortened: as §5
# M14 [9] = assay: Cytotoxicity against human M14 cells after 72 hrs by CellTiter-Glo luminescence assay; assay type: functional, cell-based; procedure, shortened: as §1
# [10] = target: Histone deacetylase 1 (Homo sapiens) (UniProt Q13547); assay: Inhibition of HDAC1 (unknown origin) up to 100 uM
# Sequence of Histone deacetylase 1 (Homo sapiens) (Q13547 whole entry): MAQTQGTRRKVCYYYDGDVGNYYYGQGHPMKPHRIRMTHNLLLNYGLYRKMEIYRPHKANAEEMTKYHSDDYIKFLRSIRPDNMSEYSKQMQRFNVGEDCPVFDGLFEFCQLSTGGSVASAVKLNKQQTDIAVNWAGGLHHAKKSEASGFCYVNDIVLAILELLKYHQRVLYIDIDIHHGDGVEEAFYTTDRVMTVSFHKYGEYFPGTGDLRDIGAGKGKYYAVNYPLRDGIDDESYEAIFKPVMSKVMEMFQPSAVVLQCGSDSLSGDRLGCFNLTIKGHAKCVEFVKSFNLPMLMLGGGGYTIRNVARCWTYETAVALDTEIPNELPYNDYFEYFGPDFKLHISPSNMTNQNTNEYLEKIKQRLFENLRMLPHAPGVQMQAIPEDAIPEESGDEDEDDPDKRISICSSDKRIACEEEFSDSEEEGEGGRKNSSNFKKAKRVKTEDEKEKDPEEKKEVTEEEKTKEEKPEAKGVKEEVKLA
# SK-MEL-28 [11] = assay: Cytotoxicity against human SK-MEL-28 cells expressing B-raf V600E mutant after 48 hrs by hexosaminidase assay; assay type: functional, cell-based; procedure, shortened: as §5
# [12] = target: T1, Protein deacetylase HDAC6 (Homo sapiens) (UniProt Q9UBN7); assay: Inhibition of HDAC6 (unknown origin) up to 100 uM
# T1 sequence (whole entry): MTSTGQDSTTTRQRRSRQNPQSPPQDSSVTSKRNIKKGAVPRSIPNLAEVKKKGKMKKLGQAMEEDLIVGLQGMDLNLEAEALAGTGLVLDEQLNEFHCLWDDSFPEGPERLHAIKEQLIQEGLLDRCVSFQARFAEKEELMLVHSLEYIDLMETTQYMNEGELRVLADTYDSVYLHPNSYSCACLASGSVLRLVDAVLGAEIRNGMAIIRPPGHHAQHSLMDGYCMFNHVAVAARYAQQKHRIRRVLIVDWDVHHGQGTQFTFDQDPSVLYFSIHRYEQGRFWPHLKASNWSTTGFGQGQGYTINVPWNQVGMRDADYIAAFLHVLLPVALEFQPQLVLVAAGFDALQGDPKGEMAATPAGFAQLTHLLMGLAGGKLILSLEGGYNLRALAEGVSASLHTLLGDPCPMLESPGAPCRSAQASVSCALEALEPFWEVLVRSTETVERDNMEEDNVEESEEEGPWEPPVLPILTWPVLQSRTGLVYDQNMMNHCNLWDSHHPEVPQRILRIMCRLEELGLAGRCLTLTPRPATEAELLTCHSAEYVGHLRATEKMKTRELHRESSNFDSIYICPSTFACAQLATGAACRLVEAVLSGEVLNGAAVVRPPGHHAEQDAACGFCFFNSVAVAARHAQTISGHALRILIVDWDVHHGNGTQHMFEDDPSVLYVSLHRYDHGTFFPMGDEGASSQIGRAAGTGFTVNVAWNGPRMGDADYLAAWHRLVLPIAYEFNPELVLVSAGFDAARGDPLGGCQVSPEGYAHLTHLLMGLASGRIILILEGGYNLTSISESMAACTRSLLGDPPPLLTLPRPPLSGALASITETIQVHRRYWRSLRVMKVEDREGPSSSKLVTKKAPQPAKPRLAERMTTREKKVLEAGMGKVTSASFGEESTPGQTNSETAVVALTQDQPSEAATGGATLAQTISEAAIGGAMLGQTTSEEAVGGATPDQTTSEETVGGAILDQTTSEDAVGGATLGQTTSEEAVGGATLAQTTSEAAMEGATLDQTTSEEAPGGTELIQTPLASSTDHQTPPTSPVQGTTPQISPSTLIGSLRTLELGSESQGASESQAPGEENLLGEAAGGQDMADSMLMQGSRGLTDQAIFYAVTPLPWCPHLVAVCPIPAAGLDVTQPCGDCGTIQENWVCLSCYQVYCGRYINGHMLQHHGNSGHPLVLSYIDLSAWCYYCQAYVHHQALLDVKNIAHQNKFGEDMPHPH
# M14 [13] = assay: Cytotoxicity against human M14 cells assessed as cell viability at 100 uM after 4 hrs by CellTiter-Glo luminescence assay; assay type: functional, cell-based; procedure, shortened: as §3
# [14] = target: Histone deacetylase 2 (Homo sapiens) (UniProt Q92769); assay: Inhibition of HDAC2 (unknown origin) up to 100 uM
# Sequence of Histone deacetylase 2 (Homo sapiens) (Q92769 whole entry): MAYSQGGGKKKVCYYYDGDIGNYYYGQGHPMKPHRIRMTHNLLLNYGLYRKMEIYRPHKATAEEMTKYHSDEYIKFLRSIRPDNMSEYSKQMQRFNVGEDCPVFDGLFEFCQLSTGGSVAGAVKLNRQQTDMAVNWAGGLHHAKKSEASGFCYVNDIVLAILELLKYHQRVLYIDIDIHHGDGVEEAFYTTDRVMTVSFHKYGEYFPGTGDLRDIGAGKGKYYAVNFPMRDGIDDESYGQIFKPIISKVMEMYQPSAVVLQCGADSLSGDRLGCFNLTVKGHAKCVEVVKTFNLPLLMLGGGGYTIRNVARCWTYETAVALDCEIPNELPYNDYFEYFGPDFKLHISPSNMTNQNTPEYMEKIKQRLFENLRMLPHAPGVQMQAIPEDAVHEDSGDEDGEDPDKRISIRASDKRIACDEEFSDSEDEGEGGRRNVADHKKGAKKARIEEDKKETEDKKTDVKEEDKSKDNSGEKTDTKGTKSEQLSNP
# [15] = Cytotoxicity against human M238 cells expressing B-raf V600E mutant; assay type: functional, cell-based
# SK-MEL-28 [16] = assay: Cytotoxicity against human SK-MEL-28 cells expressing B-raf V600E mutant; assay type: functional, cell-based
# [17] = Cytotoxicity against human M262 cells expressing B-raf V600E mutant; assay type: functional, cell-based
# [18] = Cytotoxicity against human M263 cells expressing B-raf V600E mutant; assay type: functional, cell-based
# [19] = Cytotoxicity against human M229 cells expressing B-raf V600E mutant; assay type: functional, cell-based
# M14 [20] = assay: Cytotoxicity against human M14 cells expressing […] mutant; assay type: functional, cell-based
# [21] = Cytotoxicity against human M321 cells expressing B-raf V600E mutant; assay type: functional, cell-based
# [22] = Cytotoxicity against human M249 cells expressing B-raf V600E mutant; assay type: functional, cell-based
# M14 [23] = assay: Induction of apoptosis human M14 cells assessed as caspase activity at 100 uM after 4 hrs using DEVD peptide as substrate by ApoTox-Glo triplex assay; assay type: functional, cell-based; procedure, shortened: as §2
# M14 [24] = assay: Cytotoxicity against human M14 cells assessed as cell viability at 100 uM after 4 hrs using bis-AAF-R110 as substrate by ApoTox-Glo triplex assay; assay type: functional, cell-based; procedure, shortened: as §2
# M14 [25] = assay: Cytotoxicity against human M14 cells assessed as cell viability after 24 hrs using GF-AFC as substrate by ApoTox-Glo triplex assay; assay type: functional, cell-based; procedure, shortened: as §2
# M14 [26] = assay: Cytotoxicity against human M14 cells assessed as cell viability at 100 uM after 4 hrs using GF-AFC as substrate by ApoTox-Glo triplex assay; assay type: functional, cell-based; procedure, shortened: as §2
# M14 [27] = assay: Induction of apoptosis human M14 cells assessed as caspase activity after 24 to 48 hrs using DEVD peptide as substrate by ApoTox-Glo triplex assay; assay type: functional, cell-based; procedure, shortened: as §2
compound,measurement,setting,value
CCC[C@@H]1CNC(=O)C(=O)N1C[C@@H]1CCCN1C[C@H](Cc1ccc(O)cc1)N1C[C@H](Cc2ccc(O)cc2)N(CC(CC)c2ccccc2)C(=O)C1=O (stereo partly specified),inhibition at 100 µM,A549,0%
same,"cytotoxicity at 72 h, 100 µM",[1],27%
same,inhibition at 100 µM,M14 [2],10%
CC(C)(C)c1ccc(C(O)CCCN2CCC(C(O)(c3ccccc3)c3ccccc3)CC2)cc1 (stereo unspecified),Activity,M14 [3],Active
same,Activity,M14 [4],Active
same,Activity,M14 [5],Active
O=C1NC[C@H](Cc2ccccc2)N(C[C@@H]2CCCN2C[C@H](Cc2ccccc2)N2C[C@H](Cc3ccc(O)cc3)N(CCC34CC5CC(CC(C5)C3)C4)C(=O)C2=O)C1=O,Activity,M14 [6],Active
same,Activity,M14 [7],Active
same,inhibition,B16-F10,Dose-dependent effect
same,IC50,[8],1.15 µM
same,inhibition,M14 [9],Dose-dependent effect
same,IC50,"M14 [9]; M14, 72 h",0.75 µM
same,inhibition,[10],inactive
same,inhibition,SK-MEL-28 [11],Dose-dependent effect
same,inhibition,[12],inactive
same,Activity,M14 [13],inactive
same,inhibition,[14],inactive
CCCS(=O)(=O)Nc1ccc(F)c(C(=O)c2c[nH]c3ncc(-c4ccc(Cl)cc4)cc23)c1F [VEMURAFENIB],IC50,[15],0.1 µM
same,IC50,SK-MEL-28 [16],0.1 µM
same,IC50,[17],0.1 µM
same,IC50,[18],0.1 µM
same,IC50,[19],0.1 µM
same,IC50,M14 [20],0.15 µM
same,IC50,[21],0.1 µM
same,IC50,[22],0.1 µM
CCC[C@@H]1CNC(=O)C(=O)N1C[C@@H]1CCCN1C[C@@H](Cc1ccc(O)cc1)N1C[C@@H](Cc2ccc(O)cc2)N(CC(CC)c2ccccc2)C(=O)C1=O (stereo partly specified),inhibition at 100 µM,A549,8%
same,"cytotoxicity at 72 h, 100 µM",[1],59%
same,inhibition at 100 µM,M14 [2],14%
Cc1[nH]c2ccccc2c1CCNCc1ccc(/C=C/C(=O)NO)cc1,Activity,M14 [23],inactive
same,Activity,M14 [24],inactive
same,Activity,M14 [25],Dose-dependent effect
same,Activity,M14 [26],inactive
same,Activity,M14 [27],Active
CCC[C@@H]1CNC(=O)C(=O)N1C[C@@H]1CCCN1C[C@H](Cc1ccc(O)cc1)N1C[C@H](Cc2ccc(O)cc2)N(CC2CCCC2)C(=O)C1=O,inhibition at 100 µM,A549,0%
same,"cytotoxicity at 72 h, 100 µM",[1],7%
same,inhibition at 100 µM,M14 [2],15%
